SKN-1 inh: suppressors of acrylamide-induced Pgst-4::GFP reporter in worms, primary screen, SKN-1 inhibitor project, whole organism, uHTS, GFP/RFP fluorescence ratio, strain VP596. C. elegans VP596 Pgst-4::GFP/RFP ratio, 24 h. inhibition, % at 21.8 µM. actives 0.49% (n = 360,000). AID 624304, 2012;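 active means interference check ratio from 0.5 to 1.5 plus GFP to RFP signal ratio inhibition reaching or exceeding a fixed threshold, cut at about 30% in these data, passing the limit was not always enough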
rRNA inh HTS: reduced GFP signal of wild-type E. coli, primary screen, bacterial rRNA inhibitor project, GFP/RFP fluorescence, OD600, single point. GFP signal change (wild-type ribosome), % (concentration not given with the values). actives 1.6% (n = 350,000). E. coli WT GFP vs humanized-ribosome RFP mutants, 24 h; active compounds read low; DMSO median 0, no signal -100;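 active means significant combined selectivity score with lowered wild-type GFP, culture density cut under 30%, mutant RFP and density less affected; inactive means any of these conditions unmet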
iPSC survival up: enhancers of single-cell hiPSC survival, primary screen, ATPlite luminescence | survival enhancement, % at 20 µM | AID 602274, 2012 | actives 0.044% (n = 360,000) | 100% = ROCK inhibitor wells, 0% = DMSO; in the data active means survival enhancement above about 18%;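 further: cells exposed to compounds for 16 hours before the ATP read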
Cneo AK release: Cryptococcus neoformans cell lysis inducers, primary screen, AK release luminescence, single concentration; actives 0.2% (n = 360,000); lysis activity, % at 15 µM; C. neoformans lysis, adenylate kinase release luminescence, 4 h; normalised: neutral wells 0, clomiphene wells 100;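 active means mean lysis activity across replicates of at least 80%, whatever share of replicates individually reach that level; inactive means mean lysis activity below 80%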
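Assay system: Cryptococcus neoformans yeast cells / Dosing: single-point compound dose / Timing: 4 h at 37 °C static, read 1 h later / Measured by: luminescence of released adenylate kinase using an AK detection reagent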
DAGLB inhibitor: DAGLB lipase inhibitors, primary screen, biochemical, fluorescence, HTS | Diacylglycerol lipase-beta (Homo sapiens), Q8NCG7 | HEK293T DAGLB membrane lysate, EnzChek fluorogenic substrate | inhibition, % at 5.17 µM | actives 0.059% (n = 340,000) | AID 504411, 2011; in the data active means inhibition above about 34%
Target sequence (Q8NCG7 whole entry, looked up): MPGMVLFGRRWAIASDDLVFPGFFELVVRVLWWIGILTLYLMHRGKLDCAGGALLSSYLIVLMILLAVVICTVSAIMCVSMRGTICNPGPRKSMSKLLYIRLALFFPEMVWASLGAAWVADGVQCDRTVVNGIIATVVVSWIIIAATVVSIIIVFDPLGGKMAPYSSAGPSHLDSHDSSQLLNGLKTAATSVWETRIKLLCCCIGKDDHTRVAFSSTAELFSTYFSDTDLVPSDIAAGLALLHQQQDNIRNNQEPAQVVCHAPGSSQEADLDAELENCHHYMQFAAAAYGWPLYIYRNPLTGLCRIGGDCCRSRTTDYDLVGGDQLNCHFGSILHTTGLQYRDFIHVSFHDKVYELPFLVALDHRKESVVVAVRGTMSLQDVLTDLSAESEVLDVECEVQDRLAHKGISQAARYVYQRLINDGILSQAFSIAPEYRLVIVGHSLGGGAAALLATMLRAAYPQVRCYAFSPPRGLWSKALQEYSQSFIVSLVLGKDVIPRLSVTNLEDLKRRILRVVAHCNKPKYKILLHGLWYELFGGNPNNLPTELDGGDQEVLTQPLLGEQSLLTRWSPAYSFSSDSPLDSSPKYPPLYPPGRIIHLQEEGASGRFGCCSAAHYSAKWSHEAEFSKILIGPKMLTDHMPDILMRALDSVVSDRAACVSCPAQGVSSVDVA
MT1-MMP act inh: blockers of MT1-MMP proenzyme processing, primary screen, HT1080 RFP-PRO-GFP cells, GFP/RFP fluorescence | Matrix metalloproteinase-14 (Homo sapiens), P50281 | GFP/RFP ratio fluorescence, overnight; percent of plate control window, DMSO zero | GFP/RFP ratio change, % at 20 µM | actives 0.061% (n = 360,000) | AID 651647, 2012;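 active means GFP/RFP ratio change of at least 30% with cell ATP level not reduced by more than half and red fluorescence within 50% of control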
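Test system: HT1080 cells expressing an RFP-PRO-GFP fluorescent reporter construct / Compound dosing: single-point 20 µM compound, 1% DMSO / Schedule: cells overnight before dosing, compound overnight, 37 °C, 5% CO2 / Evaluation: GFP/RFP fluorescence ratio / Control set: DMSO and RFP-L50D-GFP cell wells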
AID977621: growth inhibition of wild-type GFP E. coli, dose response, H69 mutant RFP, cherry-pick; shares compounds with rRNA inh HTS; 1,900 tested, under 10 active; E. coli wild-type GFP strain growth, fluorescence, 24 h; activity change, negative = inhibition at 50 µM;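 active means Wild-type ribosome reporter drop at least double the humanized mutant ribosome reporter drop, growth loss under a set limit; inconclusive means no clear call, values can overlap the other calls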;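 further: wild-type GFP and H69 mutant RFP strains grown together 50/50 in each well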
AID977628: E. coli growth inhibition, wild-type GFP versus h24 humanized RFP strain, dose response, h24 mutant RFP vs wild-type GFP, cherry-pick; shares compounds with rRNA inh HTS; E. coli WT GFP strain growth, fluorescence, 24 h; activity change, negative = inhibition at 50 µM; 1,900 tested, under 10 active;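 active means compound lowering the normal-ribosome reporter at least twice as much as the humanized-ribosome reporter, growth loss under a set limit; inconclusive means no clear call, values can overlap the other calls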;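 further: wild-type GFP and h24 humanized RFP strains co-cultured 1 to 1 per well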
Numbers stand for hits; n = inactive; u = inconclusive; x = no result given. Sampled rows, rich in hits. Any-hit rate of the full collection: about 1.8%.

SMILES	SKN-1 inh	rRNA inh HTS	iPSC survival up	Cneo AK release	DAGLB inhibitor	MT1-MMP act inh	AID977621	AID977628
Cc1noc(C)c1CSc1nc2ccccc2s1	n	x	n	n	n	n	x	x
CCC(=O)N1[C@@H]2c3ccc(-c4ccccc4)c(=O)n3C[C@@H]2[C@@H](CO)[C@@H]1C(=O)N(C)C	x	n	x	x	x	x	x	x
COc1ccc2c3c([nH]c2c1)[C@H](CO)N(S(=O)(=O)c1cn(C)cn1)CC31CCN(Cc2ccccc2)CC1	x	n	x	x	x	x	x	x
O=C(Nc1ccccc1F)N1CCCCN2[C@@H](CO)[C@H](c3ccc(C#Cc4cccnc4)cc3)[C@@H]2C1	x	-19	x	n	x	x	n	u
O=C(CN1CCN(S(=O)(=O)c2ccc(Cl)cc2)CC1)Nc1ccc2c(c1)CCC2	n	-21.1	n	n	n	n	n	u
O=C(Nc1ccc2c(c1)OCCO2)c1cccnc1Oc1ccc(Cl)cc1	n	-27.2	n	x	n	n	n	x
C[C@H](CO)N1C[C@H](C)[C@H](CN(C)C(=O)c2cccc(F)c2)Oc2ncc(-c3cccnc3)cc2C1=O	x	n	x	n	x	x	x	x
O=C(NCCCCc1ccccc1)c1cccc(NC(=O)c2ccccc2)c1	n	n	n	n	n	n	x	x
Cc1ccc(-c2nc(CN3CCCCC3c3cccc(F)c3)c(C)o2)o1 (stereo not drawn)	n	-18	n	x	n	n	n	n
COc1ccc(-c2nc(=S)c3c(n2CCN2CCOCC2)CC(C)(C)OC3)cc1	n	x	n	n	n	n	x	x
C[C@H]1CN([C@@H](C)CO)C(=O)Cc2cc(NC(=O)Cc3cn(C)c4ccccc34)ccc2O[C@H]1CN(C)Cc1ccc(Cl)c(Cl)c1	x	n	x	n	x	x	x	x
C[C@@H]1CN([C@@H](C)CO)S(=O)(=O)c2ccc(-c3ccncc3)cc2O[C@H]1CN(C)C	x	n	x	n	x	x	x	x
Cc1noc(C)c1S(=O)(=O)N(C)C[C@@H]1OCCCC[C@H](C)Oc2ccc(NC(=O)Nc3ccc(C(F)(F)F)cc3)cc2C(=O)N([C@H](C)CO)C[C@@H]1C	x	n	x	n	x	x	x	x
CC1Sc2ccc(S(=O)(=O)NCc3ccccc3)cc2NC1=O (stereo not drawn)	n	-21.2	n	n	n	n	n	x
CC(=O)Oc1c(Sc2ccccc2[N+](=O)[O-])c(C)nn1C(C)(C)C	n	n	n	x	n	n	x	x
CCC(C)c1ccccc1NC(=O)c1cccc(-n2cnnn2)c1 (stereo not drawn)	n	-21	n	n	n	n	n	n
CC[C@@H](CCC=C(C)C)C(=O)N(Cc1ccccc1)c1ccccc1	n	n	n	n	n	n	x	x
COc1ccc(-c2ccc(C3[C@H]4CNC[C@@H]3N4C(=O)Nc3ccccc3F)cc2)cc1 (stereo partly drawn)	x	n	x	x	x	x	x	x
O=C(CSc1nc2ccccc2n1S(=O)(=O)c1cccc([N+](=O)[O-])c1)NCCc1ccccc1	n	-33	n	x	n	n	n	n
C[C@@H]1CN([C@H](C)CO)C(=O)c2cccc(NS(=O)(=O)c3ccc(Cl)cc3)c2O[C@@H]1CN(C)C(=O)Nc1ccc2c(c1)OCO2	x	n	x	n	x	x	x	x
Cc1ccc(S(=O)(=O)N(C(=O)c2ccncc2)c2ccc(OC(=O)c3ccncc3)cc2)c(C)c1	n	-18	n	x	n	n	n	n
C[C@H]1CN([C@@H](C)CO)S(=O)(=O)c2ccc(-c3cncnc3)cc2O[C@@H]1CN(C)C(=O)CN(C)C	x	n	x	n	x	x	x	x
Cc1ccc(C(=O)Nc2cccc(N(C)S(C)(=O)=O)c2)cc1S(=O)(=O)Nc1ccccc1	n	-20	n	x	n	n	u	x
COc1ccccc1NC(=O)CSc1nccn1Cc1ccc(F)cc1	n	-24	n	n	n	n	n	x
O=C(NC1CCCC1)N1CC(=O)N2[C@H](CO)[C@@H](c3ccc(-c4cccc(F)c4)cc3)[C@H]2C1	x	n	x	x	x	x	x	x
SMILES	SKN-1 inh	rRNA inh HTS	iPSC survival up	Cneo AK release	DAGLB inhibitor	MT1-MMP act inh	AID977621	AID977628
O=C(OCc1cc([N+](=O)[O-])cc2c1OCOC2)c1ccc2ccccc2n1	n	n	n	x	n	n	x	x
CCC(=O)N(C)C[C@@H]1Oc2ncc(-c3ccc(C(=O)N(C)C)cc3)cc2C(=O)N([C@H](C)CO)C[C@H]1C	x	n	x	n	x	x	x	x
COc1ccc(Cl)cc1NC(=O)C1Cc2ccccc2CN1S(C)(=O)=O (stereo not drawn)	n	-20	n	n	n	n	x	n
CC(=O)Nc1ccc(S(=O)(=O)Nc2ccc(C)c([N+](=O)[O-])c2)cc1	n	-26	n	n	n	n	x	u
CC(C)Oc1ccc(C(=O)Nc2cccc3cccnc23)cc1	n	-21.7	n	n	n	n	n	n
O=C(C[C@@H]1CC[C@H]2NC[C@H](O)COC[C@@H]2O1)NCCN1CCCC1	x	n	x	x	x	x	x	x
COc1ccccc1CNC(=O)C[C@@H]1C=C[C@H](NC(=O)CN(C)C)[C@@H](CO)O1	x	n	x	n	x	x	x	x
Cc1occc1C(=O)NCc1ccccc1	n	x	n	n	n	n	x	x
O=C(Nc1ccc2c(c1)OCO2)c1cccc(S(=O)(=O)N2CCCC2)c1	n	-14	n	x	n	n	u	x
COc1ccc(NC(=S)Nc2ncccc2C)cc1OC	n	n	n	x	n	n	x	x
NS(=O)(=O)c1cc(C(=O)OCC(=O)Nc2ccccc2[N+](=O)[O-])ccc1Cl	n	-20	n	x	n	n	x	n
CCCC#Cc1cnc2c(c1)C(=O)N([C@@H](C)CO)C[C@@H](C)[C@@H](CN(C)C(=O)c1cnccn1)O2	x	n	x	n	x	x	x	x
COc1ccc(Cc2nnc(Nc3ccc(C)cc3)o2)cc1OC	n	-19	n	n	n	n	x	n
Cc1onc(-c2c(F)cccc2Cl)c1C(=O)c1ccccc1O	n	-42	n	n	n	n	n	u
CCc1cccc(NC(=O)CN(C)S(=O)(=O)c2cccc3cccnc23)c1	n	-20	n	n	n	n	n	n
CC(C)(O)C(O)COc1c2ccoc2cc2oc(=O)ccc12 (stereo not drawn)	n	n	n	n	n	n	x	x
Clc1cccc(OCc2nc(-c3ccncc3)n[nH]2)c1	n	-22	n	x	n	n	n	x
O=C(C[C@@H]1CC[C@@H]2[C@H](COC[C@H](O)CN2Cc2cc(F)ccc2F)O1)NCc1ccc(Cl)cc1	x	n	x	n	x	x	x	x
CN(CC(=O)Nc1ccc(S(=O)(=O)N2CCCC2)cc1)CC(=O)Nc1ccc(F)c(F)c1F	n	-32.8	n	x	n	n	n	u
Cc1ccc(C)c(N2CCN(C(=O)CCS(=O)(=O)c3ccc4c(c3)oc(=O)n4C)CC2)c1	n	-19.4	n	n	n	n	n	n

Screening data from PubChem.
